Bioassay records as filed in PubChem.
Rows were chosen to be rich in hits. Some 3.5% of all compounds tested hit in one or more screens of this group.
Rev-RRE block = HIV Rev-RRE protein-RNA interaction inhibition; Rev peptide-RRE RNA binding, FRET; inhibition, % at 8 µM; actives 0.79% (n = 97,000);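 active means inhibition above the screen-wide mean plus 3 SD, cut at about 35% in these data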;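 further: 0% = median DMSO wells and 100% = median Neomycin B control wells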
Target sequence (P05866 whole entry, looked up): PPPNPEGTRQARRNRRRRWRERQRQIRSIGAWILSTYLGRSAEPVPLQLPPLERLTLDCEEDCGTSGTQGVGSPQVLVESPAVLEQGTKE
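Test system: labelled RRE RNA duplex and labelled Rev peptide. Times: 5 min compound–RNA preincubation, then 15 min with peptide, 25 °C. Doses: single-dose 8 µM. Measured by: FRET, excitation 480 nm, emission 540 nm donor and 671 nm acceptor. Measure: % inhibition of FRET ratio versus controls.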
ERa SRC1 pot = ER-alpha (human) coactivator binding potentiation; P03372; TR-FRET ERalpha-LBD/SRC-Cy5 coactivator binding, 2 h; 100 = basal binding, no effect; coactivator binding (% of control), % at 25.6 µM; actives 1.3% (n = 86,000); in the data active means activity above about 200%;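 further: binding measured in presence of low estradiol as agonist stimulus; 0% = peptide alone without receptor and 100% = receptor with peptide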
sEH activator = soluble epoxide hydrolase (human) activation; P34913; actives 0.04% (n = 91,000); purified human sEH enzymatic activity, activator screen; activation, % at 2 µM; AID 717; in the data active means activation above about 37%
ERb coact inh = ER-beta (human) coactivator binding inhibition. Q92731. TR-FRET ER-beta LBD / SRC1-Cy5 peptide binding; receptor agonist-loaded with 1 µM estradiol. inhibition, % at 25.6 µM. actives 1.3% (n = 86,000). AID 633;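 active means compounds whose percent inhibition of the receptor-coactivator binding signal exceeds about 50% in the single-dose screen, limit read from the data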;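 further: 0% = receptor plus peptide wells without compound and 100% = peptide-only wells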
Target sequence (Q92731 whole entry, looked up, the tested form may be a part): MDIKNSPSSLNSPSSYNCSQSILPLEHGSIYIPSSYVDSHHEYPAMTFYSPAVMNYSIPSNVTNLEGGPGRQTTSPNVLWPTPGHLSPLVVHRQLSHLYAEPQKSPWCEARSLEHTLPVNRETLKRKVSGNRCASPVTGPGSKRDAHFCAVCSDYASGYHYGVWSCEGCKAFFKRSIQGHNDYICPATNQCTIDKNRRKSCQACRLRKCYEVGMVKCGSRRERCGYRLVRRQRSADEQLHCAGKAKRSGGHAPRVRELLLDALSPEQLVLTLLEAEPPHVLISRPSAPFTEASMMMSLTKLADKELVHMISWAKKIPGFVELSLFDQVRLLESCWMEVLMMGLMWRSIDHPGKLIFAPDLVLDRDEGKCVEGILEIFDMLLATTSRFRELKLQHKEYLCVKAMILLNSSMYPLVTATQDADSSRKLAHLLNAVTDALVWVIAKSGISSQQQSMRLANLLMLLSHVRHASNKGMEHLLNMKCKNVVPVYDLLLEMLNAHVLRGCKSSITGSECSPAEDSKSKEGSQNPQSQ
ERa coact inh = blocks coactivator binding to human estrogen receptor alpha | P03372 | TR-FRET ER-alpha LBD / SRC-1 peptide, estradiol-bound | inhibition, % at 25.6 µM | actives 1.7% (n = 86,000) | AID 629; in the data active means inhibition above about 50%;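 further: 0% = receptor plus peptide control and 100% = peptide only without receptor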
sEH inh = blocks human soluble epoxide hydrolase activity; inhibition, % at 2 µM; P34913; recombinant human sEH enzymatic activity assay; AID 707; actives 0.34% (n = 91,000); in the data active means inhibition above about 80%
* hit, by the source's call; . = not tested or not shown; [ ] = dose if it differs, or a comment.

SMILES	Rev-RRE block	ERa SRC1 pot	sEH activator	ERb coact inh	ERa coact inh	sEH inh
O=C(Nc1ccccc1NC(=O)c1ccco1)c1ccco1	2.8	91.8	4.5	-10.6	-4.3	-3.9
CC(=O)N1CCN(c2ccc(NC(=O)c3cccc(OCc4ccccc4)c3)cc2)CC1	-4.8	.	-39.4	.	.	38.6
Cn1ccnc1SCC(=O)Nc1sccc1C#N	12.8	43.0	4.0	39.2	66.8*[fluorescence artefact?]	-3.7
COc1cc(/C=C2\SC(c3ccc(C)cc3)=NC2=O)cc(OC)c1OC	50.6*	.	12.1	.	.	-14.3
Cc1nnc(N2C(=O)c3oc4ccccc4c(=O)c3C2c2ccco2)s1 (configuration not stated)	.	58.0	.	62.4*[fluorescence artefact?]	49.8	.
CCOc1ccc(-c2nnc(N3CCCCC3)c3ccccc23)cc1	8.8	.	-2.0	.	.	4.9
COc1ccc(C)cc1-n1nnnc1SCC(=O)NC(=O)NCc1ccco1	4.2	50.4	-8.7	46.1	73.2*	4.7
Cc1ccccc1OCC(=O)N(Cc1nc(-c2ccccc2)no1)C(C)C	2.9	323.1*[fluorescence artefact?]	-1.7	-6.0	-2.4	1.8
CC(=O)c1sc2nc(-c3cccs3)cc(C(F)(F)F)c2c1N	106.9*[fluorescence artefact?]	29.7	0.3	-17.4	-5.7	1.0
CCOc1ccc(CC(=O)Nc2c(C(N)=O)oc3ccc(Br)cc23)cc1OCC	1.4	104.5	-16.0	2.9	-0.6	13.8
CC1(C)Cc2c(sc3c4nnnn4c4nnnn4c23)CO1	.	42.7	.	6.2	79.9*	.
Cc1cccc(NC(=O)CSc2ncnc3c2oc2ccccc23)c1	-0.9	394.6*[fluorescence artefact?]	-23.1	58.2*[fluorescence artefact?]	50.2*[fluorescence artefact?]	22.5
OCCCc1nc2n(n1)C(c1ccccc1Cl)C=C(c1cccs1)N2 (configuration not stated)	92.4*[fluorescence artefact?]	133.6	-1.5	-5.4	-5.2	1.6
COc1cccc(C(=O)Nc2c(C(N)=O)oc3ccccc23)c1	1.1	80.9	0.5	90.2*[fluorescence artefact?]	1.5	-0.5
CCCN1C(=O)/C(=C/c2c(NCCCOCC)nc3c(C)cccn3c2=O)SC1=S	76.0*	.	-2.1	.	.	0.8
Cn1cccc1/C=C1\CCC/C(=C\c2cccn2C)C1=O	136.4*[fluorescence artefact?]	75.2	5.5	-21.2	-12.1	-8.6
Cc1cc(C2C(C#N)=C(N)SC(N)=C2C#N)c(C)s1	83.3*[fluorescence artefact?]	91.8	1.9	6.1	5.6	3.3
Cc1ccc(-n2c(O)c(C=Nc3ccc4c(c3)OCO4)c3ccccc3c2=O)cc1C	9.8	.	11.4	.	.	-11.8
Cc1ccccc1N1C(=O)c2cccc3c(N(C)CCO)ccc(c23)C1=O	125.5*[fluorescence artefact?]	106.5	15.9	5.9	-3.5	-14.0
COC(=O)CCC/C=C1/SCC(NC(=O)c2ccccc2)C1=O (configuration not stated)	3.8	100.1	-5.3	3.8	4.8	2.5
CCCn1c(=O)c2ccccc2n2c(SCc3cc(=O)n4ccsc4n3)nnc12	5.2	88.7	6.6	31.4	50.4*	-7.9
CCCc1[nH]nc2c1C(c1ccc(OCCN3CCOCC3)c(OC)c1)C(C#N)=C(N)O2 (configuration not stated)	.	100.1	.	-8.2	5.1	.
O=c1/c(=C/c2ccco2)sc2n1CN(c1ccccc1)CN=2	9.4	112.1	-4.0	-14.6	-5.7	2.3
COc1ccc(-c2nn3c(-c4ccc(F)cc4)nnc3s2)cc1	-3.3	95.1	9.6	13.7	23.5	-7.8
COCc1[nH]nc2c1C(c1cccc(OC)c1)C(C#N)=C(N)O2 (configuration not stated)	.	108.7	.	-3.8	-8.4	.
SMILES	Rev-RRE block	ERa SRC1 pot	sEH activator	ERb coact inh	ERa coact inh	sEH inh
Cc1ccc(/C=C2\CCC3=C2OC(N)=C(C#N)C3c2ccc(C)cc2)cc1 (configuration not stated)	138.4*[fluorescence artefact?]	.	5.8	.	.	-5.0
O=C(COC(=O)c1n[nH]c2ccccc12)Nc1ccc(S(=O)(=O)N2CCCC2)cc1	-1.1	162.3	-29.7	12.9	23.1	29.3
O=C(Cc1ccc(Br)cc1)Nc1ccccc1Sc1ccccc1	7.8	.	5.7	.	.	-3.3
COc1cc(NC(=O)c2ccc(-c3ccc(Br)cc3)o2)ccc1NC(=O)C(C)C	-3.4	197.7	1.0	3.3	5.0	0.4
O=C1Nc2ccc(S(=O)(=O)NCc3ccccn3)c3cccc1c23	13.5	80.8	21.1	61.2*[fluorescence artefact?]	32.8	-20.7
COc1ccc(-c2ccc(-c3nnc(-c4ccncc4)o3)cc2)cc1	.	184.1	.	31.1	56.2*[fluorescence artefact?]	.
COC(=O)Nc1c(-c2ccccc2)nc2ccccn12	3.0	105.6	-8.5	-8.5	-19.8	6.8
CC(C)C(=O)Nc1ccc2oc(-c3cc(F)c(F)cc3Cl)nc2c1	6.8	217.3*	1.6	13.0	5.3	1.0
O=C1CC(C(F)(F)C(F)(F)C(F)(F)C(F)F)=Nc2ccccc2N1	9.6	100.9	-2.7	11.0	-3.0	4.1
CCOC(=O)COc1c(OC)cc(Cl)cc1C1NC(=O)NC(C)=C1C(C)=O (configuration not stated)	-1.0	88.2	1.0	59.8*[fluorescence artefact?]	56.8*[fluorescence artefact?]	-2.8
CCN(CC)c1c(-c2ccccc2)c2cc(C)ccc2[nH]c1=O	.	248.1*[fluorescence artefact?]	.	40.1	25.9	.
CCn1c(SCc2nc3sc(C(=O)O)c(C)c3c(=O)[nH]2)nc2ccccc21	60.1*	.	6.5	.	.	-4.9
Oc1ccc2ccccc2c1C=NC12CN3CCN(CN(C3)C1)C2	6.6	.	-9.8	.	.	7.7
Cc1ccc(S(=O)(=O)c2nc(-c3ccc(F)cc3)oc2SCC(=O)NCC2CCCO2)cc1 (configuration not stated)	10.7	310.1*[fluorescence artefact?]	31.3	14.8	39.0	-30.5
Cc1cc(/C=C2\SC(=S)NC2=O)c(C)n1C1CC1	65.1*	.	7.1	.	.	-7.0
N#Cc1c(N)nc(SCc2ccccc2)c(C#N)c1-c1ccco1	15.8	213.2*	.	46.8	8.7	.
O=C(CN1CCCCCC1)Nc1ccc(F)c(F)c1F	5.0	98.4	22.3	-4.0	0.9	-24.0
CC(=O)C1=C(N2CCCCC2)CCC1=O	5.5	111.1	-9.5	9.6	-5.2	11.6
O=C(Nc1ccccc1)N1CCc2ccccc21	5.0	107.5	-15.5	-8.0	-6.7	15.2
CCC(=O)Nc1cccc(-c2nnc(SCC(=O)c3ccccc3)n2C)c1	2.3	106.8	-6.0	-6.3	5.5	6.3
O=C1C(=O)N(Cc2cccnc2)C(c2ccccn2)/C1=C(/O)c1ccc(F)cc1 (configuration not stated)	8.6	136.6	.	-5.1	-13.9	.
